This note sets out measurements from PMC6605687 (The Journal of General Physiology, 2019).

Residue numbers refer to the chain shown, from its start.

What all share (assay type): cell-based
The target of assay [1] is T1, rP2X2 Ile185Val (Rattus norvegicus, UniProt P49653, I185V).
T1 sequence (P49653 1-472 I185V): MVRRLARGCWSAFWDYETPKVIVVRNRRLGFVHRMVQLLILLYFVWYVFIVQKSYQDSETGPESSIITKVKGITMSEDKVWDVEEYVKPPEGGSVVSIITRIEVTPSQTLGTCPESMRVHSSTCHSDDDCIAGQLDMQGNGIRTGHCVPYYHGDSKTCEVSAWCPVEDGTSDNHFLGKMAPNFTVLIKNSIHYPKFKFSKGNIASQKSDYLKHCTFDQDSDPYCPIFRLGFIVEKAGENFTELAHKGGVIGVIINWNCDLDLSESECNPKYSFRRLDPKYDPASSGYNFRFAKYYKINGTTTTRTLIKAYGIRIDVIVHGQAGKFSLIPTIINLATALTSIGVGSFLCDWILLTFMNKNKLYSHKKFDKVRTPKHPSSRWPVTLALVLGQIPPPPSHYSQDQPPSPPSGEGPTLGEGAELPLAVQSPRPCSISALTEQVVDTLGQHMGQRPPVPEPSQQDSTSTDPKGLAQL
Put plainly: Two-electrode voltage clamp, oocytes expressing rP2X2 Ile185Val. In a few lines:
(§1)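 Mutations were made by site-directed mutagenesis. Xenopus oocytes were injected with rP2X2 mRNA and incubated in L-15 at 18°C. Two-electrode voltage clamp was done 1–2 days later at −40 mV under ND96 perfusion (pH 7.4). ATP concentration-response currents were normalised and fitted to a one-component Hill equation for EC50 and Hill coefficient. Results are mean ± SEM, tested by one-way ANOVA with Dunnett's test against WT.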
On the technique in general: Two-electrode voltage clamp holds a large cell at a set potential and records current.

Assay [2] concerns the target T2, rP2X2 Lys188Arg (Rattus norvegicus, UniProt P49653, K188R).
T2 sequence (P49653 1-472 K188R): T1 sequence (P49653 1-472 I185V) with V185I, K188R
Put plainly: Two-electrode voltage clamp, oocytes expressing rP2X2 Lys188Arg. In short, it runs like this: as §1

Assay [3] deals with T3, rP2X2 Arg290Gln (Rattus norvegicus, UniProt P49653, R290Q).
T3 sequence (P49653 1-472 R290Q): T1 sequence (P49653 1-472 I185V) with V185I, R290Q
Put plainly: Two-electrode voltage clamp, oocytes expressing rP2X2 Arg290Gln. In short, it runs like this: as §1

For assay [4], the target named is T4, rP2X2-3T receptors (Rattus norvegicus, UniProt P49653, C348T/C430T/C9T).
T4 sequence (P49653 1-472 C9T/C348T/C430T): T1 sequence (P49653 1-472 I185V) with C9T, V185I, C348T, C430T
Put plainly: Single channel outside-out patch-clamp recordings, HEK-293 cells. To be noted: agonist 1 µM, mean ± SEM. In short, it runs like this: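 HEK-293 cells were co-transfected by calcium phosphate with rP2X2-3T DNA plus GFP DNA to mark transfected cells, then recorded within 24 h. Outside-out patches were held at −120 mV. Pipette contained 147 NaF, 10 EGTA and 10 HEPES (mM, pH 7.3). Agonist at 1, 10 or 100 µM in extracellular saline (pH 7.3) was applied by fast perfusion for 10 s per 12-s sweep, at 1-min intervals. Amplitudes came from Gaussian fits to all-points histograms, with 2–5 sweeps averaged per patch.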
On the technique in general: The patch-clamp technique gives a direct electrical read-out from membranes.

The target of assay [5] is T5, rP2X2 Lys188Gln (Rattus norvegicus, UniProt P49653, K188Q).
T5 sequence (P49653 1-472 K188Q): T1 sequence (P49653 1-472 I185V) with V185I, K188Q
Put plainly: Two-electrode voltage clamp, oocytes expressing rP2X2 Lys188Gln. In a few lines:
as §1

Usually EC50 stands for the concentration giving half of the maximal effect. A higher EC50 goes with lower potency in that assay. On to `Nc1ncnc2c1ncn2[C@@H]1O[C@H](COP(=O)(O)OP(=O)(O)OP(=O)(O)O)[C@@H](O)[C@H]1O` [ATP, Adenosine 5′-triphosphate], for which the half-maximal effective concentration (EC50) was determined as 23 ± 3 µM in assay [1], 57 ± 8 µM in assay [2], 4900 µM in assay [3] and 8700 µM in assay [5]. The “SDopen (SD of the open state amplitude)” value in assay [4] stood at 1.02 ± 0.1.
